According to ChEMBL document CHEMBL1152523, “3-Substituted phenylalanines as selective AMPA- and kainate receptor ligands” (Bioorg Med Chem, 2009):
Activity calls are given as the source filed them. The rule behind the calls is not given here.

Assays:
Glutamate receptor 2 = Glutamate receptor 2 (Rattus norvegicus, UniProt P19491); test: Displacement of [3H]AMPA from wild type rat GluR2 S1S2 ligand binding core
Rattus norvegicus = organism: Rattus norvegicus; test: Displacement of [3H]kainic acid from kainate receptor in rat cortical membrane; type: cell membranes
Procedure, shortened: (§1)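 Native rat brain membranes prepared per Ransom and Stec. Competition binding with 5 nM [3H]AMPA or 5 nM [3H]KA. Three independent experiments, mean ± SEM.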

[1] = molecular target: Glutamate NMDA receptor (Rattus norvegicus) (UniProt P35439+Q00959+Q00960+Q00961+Q62645+Q8VHN2+Q9R1M7); test: Displacement of [3H]CGP39653 from NMDA receptor in rat cortical membrane; type: cell membranes
Procedure, shortened: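 Rat brain membranes prepared per Ransom and Stec. Binding at the NMDA site measured with 2 nM [3H]CGP 39653. Three independent experiments, mean ± SEM.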

[2] = molecular target: Glutamate receptor ionotropic, kainate 2 (Rattus norvegicus) (UniProt P42260); test: Displacement of [3H]SYM2081 from rat recombinant iGluR6 expressed in baculovirus-infected insect Sf9 cells
Procedure, shortened: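 Recombinant rat iGluR6(V,C,R) expressed in baculovirus-infected Sf9 insect cells. Competition binding against [3H]-SYM 2081 radioligand. Three independent experiments, mean ± SEM.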

[3] = molecular target: T1, Glutamate receptor ionotropic, kainate 1 (Rattus norvegicus, UniProt P22756); test: Displacement of [3H]S-glutamate from rat GluR5 S1S2 ligand binding core expressed in Escherichia coli (DE3)
[4] = Displacement of [3H]AMPA from AMPA receptor in rat cortical membrane; type: cell membranes; procedure, shortened: as §1
[5] = molecular target: T1, Glutamate receptor ionotropic, kainate 1; test: Displacement of [3H]SYM2081 from rat recombinant iGluR5-1b expressed in baculovirus-infected insect Sf9 cells
Procedure, shortened: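 Recombinant rat iGluR5(Q)1b expressed in Sf9 insect cells via baculoviral infection; competition binding against [3H]-SYM 2081 radioligand. Values from three independent experiments, expressed as mean ± SEM.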

T1 sequence (P22756 whole entry): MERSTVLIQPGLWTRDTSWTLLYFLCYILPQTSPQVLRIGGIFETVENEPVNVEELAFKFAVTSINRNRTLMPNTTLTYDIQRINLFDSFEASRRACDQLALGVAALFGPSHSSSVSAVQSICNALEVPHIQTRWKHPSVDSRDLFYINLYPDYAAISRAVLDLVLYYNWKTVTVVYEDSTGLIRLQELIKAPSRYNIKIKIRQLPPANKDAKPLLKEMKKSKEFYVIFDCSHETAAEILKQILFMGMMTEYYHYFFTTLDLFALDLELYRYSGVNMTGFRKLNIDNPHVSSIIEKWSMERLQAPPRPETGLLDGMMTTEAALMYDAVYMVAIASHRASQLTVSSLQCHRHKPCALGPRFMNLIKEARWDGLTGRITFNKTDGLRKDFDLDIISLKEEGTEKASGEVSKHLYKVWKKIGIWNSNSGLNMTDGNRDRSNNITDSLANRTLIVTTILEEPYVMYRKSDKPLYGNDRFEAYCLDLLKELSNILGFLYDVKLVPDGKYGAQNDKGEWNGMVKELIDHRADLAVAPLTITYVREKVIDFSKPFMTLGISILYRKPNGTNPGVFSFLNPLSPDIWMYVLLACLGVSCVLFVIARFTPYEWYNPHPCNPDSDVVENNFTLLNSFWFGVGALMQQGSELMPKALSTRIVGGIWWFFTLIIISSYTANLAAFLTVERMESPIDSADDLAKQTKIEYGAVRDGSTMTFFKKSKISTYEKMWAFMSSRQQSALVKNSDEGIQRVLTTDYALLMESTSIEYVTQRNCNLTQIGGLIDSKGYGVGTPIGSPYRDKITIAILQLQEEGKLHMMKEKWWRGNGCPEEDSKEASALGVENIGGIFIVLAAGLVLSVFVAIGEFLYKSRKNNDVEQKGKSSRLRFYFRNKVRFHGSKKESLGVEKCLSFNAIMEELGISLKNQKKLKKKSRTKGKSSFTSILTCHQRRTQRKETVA
Sequence of Glutamate receptor ionotropic, kainate 2 (Rattus norvegicus) (P42260 whole entry): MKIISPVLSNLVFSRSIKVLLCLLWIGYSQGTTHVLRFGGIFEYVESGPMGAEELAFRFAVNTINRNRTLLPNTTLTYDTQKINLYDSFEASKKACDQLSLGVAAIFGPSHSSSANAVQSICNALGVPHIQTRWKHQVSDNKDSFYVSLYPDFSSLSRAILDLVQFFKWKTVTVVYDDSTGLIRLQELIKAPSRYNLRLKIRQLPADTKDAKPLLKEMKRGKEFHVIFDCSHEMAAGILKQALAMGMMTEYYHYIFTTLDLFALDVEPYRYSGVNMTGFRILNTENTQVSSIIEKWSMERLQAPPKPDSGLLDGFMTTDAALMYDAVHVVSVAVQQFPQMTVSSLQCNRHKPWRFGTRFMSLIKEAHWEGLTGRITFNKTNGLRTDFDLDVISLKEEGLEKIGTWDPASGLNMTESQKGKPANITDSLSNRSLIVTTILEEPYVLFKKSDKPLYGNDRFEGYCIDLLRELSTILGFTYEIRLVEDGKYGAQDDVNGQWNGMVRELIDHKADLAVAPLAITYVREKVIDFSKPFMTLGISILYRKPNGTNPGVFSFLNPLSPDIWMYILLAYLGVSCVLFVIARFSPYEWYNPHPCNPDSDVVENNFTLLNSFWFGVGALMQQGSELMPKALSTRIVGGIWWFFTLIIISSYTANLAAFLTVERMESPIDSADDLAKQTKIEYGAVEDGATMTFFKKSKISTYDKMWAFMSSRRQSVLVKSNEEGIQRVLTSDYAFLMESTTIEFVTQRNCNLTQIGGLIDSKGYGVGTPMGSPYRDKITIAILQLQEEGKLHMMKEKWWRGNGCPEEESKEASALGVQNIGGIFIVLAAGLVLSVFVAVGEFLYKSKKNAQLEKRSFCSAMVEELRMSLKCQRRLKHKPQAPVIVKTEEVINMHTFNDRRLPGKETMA
Sequence of Glutamate receptor 2 (P19491 whole entry): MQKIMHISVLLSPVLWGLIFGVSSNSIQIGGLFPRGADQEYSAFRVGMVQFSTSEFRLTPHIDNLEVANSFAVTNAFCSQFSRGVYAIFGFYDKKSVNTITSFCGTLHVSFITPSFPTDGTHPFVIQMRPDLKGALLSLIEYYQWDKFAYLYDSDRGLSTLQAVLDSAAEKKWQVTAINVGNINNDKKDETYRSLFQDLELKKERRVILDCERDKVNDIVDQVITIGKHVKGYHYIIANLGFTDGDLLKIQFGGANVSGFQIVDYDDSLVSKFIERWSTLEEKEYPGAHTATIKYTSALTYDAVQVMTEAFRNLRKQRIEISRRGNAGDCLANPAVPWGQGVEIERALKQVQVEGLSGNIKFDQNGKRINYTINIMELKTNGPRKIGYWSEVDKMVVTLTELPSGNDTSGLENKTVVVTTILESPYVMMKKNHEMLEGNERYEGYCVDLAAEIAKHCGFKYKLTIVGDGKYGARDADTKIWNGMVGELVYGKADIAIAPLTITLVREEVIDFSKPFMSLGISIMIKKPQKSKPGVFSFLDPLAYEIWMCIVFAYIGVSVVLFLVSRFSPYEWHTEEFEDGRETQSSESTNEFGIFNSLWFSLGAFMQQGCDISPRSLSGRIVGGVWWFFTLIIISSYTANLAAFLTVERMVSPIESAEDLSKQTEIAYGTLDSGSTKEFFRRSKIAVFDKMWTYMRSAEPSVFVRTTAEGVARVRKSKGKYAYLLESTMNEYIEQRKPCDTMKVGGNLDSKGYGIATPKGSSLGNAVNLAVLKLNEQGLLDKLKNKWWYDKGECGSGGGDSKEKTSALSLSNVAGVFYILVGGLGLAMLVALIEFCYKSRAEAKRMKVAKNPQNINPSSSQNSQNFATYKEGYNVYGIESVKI

For `N[C@@H](Cn1ccc(=O)n(Cc2ccccc2C(=O)O)c1=O)C(=O)O`, the Kd (Glutamate receptor 2) was 146 µM, the Activity (Rattus norvegicus) was “inactive” and the Activity [1] was “inactive”. The Activity [2] was “inactive” and the Kd [3] was 3.94 µM.

With `NC(Cc1cccc(-c2ccc(CC(=O)O)cc2)c1)C(=O)O` (stereo not drawn) the Activity (Rattus norvegicus) was “inactive”, the IC50 [4] was over 100 µM and the Activity [1] was “inactive”. The Ki [5] was over 100 µM and the Activity [2] was “inactive”.

With `N[C@@H](Cc1cccc(-c2cccc(C(=O)O)c2)c1)C(=O)O` the Activity (Rattus norvegicus) was “inactive”, the Activity [1] was “inactive” and the Ki [5] was 4.08 µM. The Activity [2] was “inactive”.

For `N[C@H](Cc1cccc(-c2cccc(C(=O)O)c2)c1)C(=O)O`, the Activity (Rattus norvegicus) was “inactive”, the Activity [1] was “inactive” and the Ki [5] was over 1000 µM. The Activity [2] was “inactive”.

In the case of `CC(C)(C)c1onc(OCP(=O)(O)O)c1C[C@H](N)C(=O)O`, the Activity (Rattus norvegicus) is reported as “inactive”, the IC50 [4] is reported as 16 µM and the Activity [1] is reported as “inactive”. The Ki [5] was 2.9 µM and the Activity [2] was “inactive”.

With `NC(Cc1cccc(-c2ccccc2C(=O)O)c1)C(=O)O` (racemic) the Activity (Rattus norvegicus) was “inactive”, the IC50 [4] was over 100 µM and the Activity [1] was “inactive”. The Ki [5] was over 100 µM and the Activity [2] was “inactive”.

In the case of `NC(Cc1cc(Cl)c(Cl)c(-c2ccc(-c3nnn[nH]3)cc2)c1)C(=O)O` (racemic), the Activity (Rattus norvegicus) is reported as “inactive”, the IC50 [4] is reported as over 100 µM and the Activity [1] is reported as “inactive”. The Ki [5] was over 100 µM and the Activity [2] was “inactive”.

For `NC(Cc1cc(Cl)c(Cl)c(-c2ccc(C(=O)O)s2)c1)C(=O)O` (racemic), the Activity (Rattus norvegicus) was “inactive”, the IC50 [4] was 61 µM and the Activity [1] was “inactive”. The Ki [5] was at least 100 µM and the Activity [2] was “inactive”.

With `NC(Cc1cc(Cl)c(Cl)c(-c2ccccc2-c2nnn[nH]2)c1)C(=O)O` (racemic) the Activity (Rattus norvegicus) was “inactive”, the IC50 [4] was over 100 µM and the Activity [1] was “inactive”. The Ki [5] was over 100 µM and the Activity [2] was “inactive”.

For `NC(Cc1cc(Cl)c(Cl)c(-c2cccc(-c3nnn[nH]3)c2)c1)C(=O)O` (racemic), the Activity (Rattus norvegicus) was “inactive”, the IC50 [4] was over 100 µM and the Activity [1] was “inactive”. For the same molecule, the Ki [5] was at least 100 µM and the Activity [2] was “inactive”.

In the case of `NC(Cc1cc(Cl)c(Cl)c(-c2ccccc2O)c1)C(=O)O` (racemic), the Activity (Rattus norvegicus) is reported as “inactive”, the IC50 [4] is reported as 85 µM and the Activity [1] is reported as “inactive”. For the same molecule, the Ki [5] was over 100 µM and the Activity [2] was “inactive”.

For `NC(Cc1cccc(Cc2ccccc2C(=O)O)c1)C(=O)O` (racemic), the Activity (Rattus norvegicus) was “inactive”, the IC50 [4] was over 100 µM and the Activity [1] was “inactive”. The Ki [5] was at least 100 µM and the Activity [2] was “inactive”.

For `NC(Cc1cc(Cl)c(Cl)c(-c2ccc(C(=O)O)cc2)c1)C(=O)O` (racemic), the Activity (Rattus norvegicus) was “inactive”, the IC50 [4] was 42 µM and the Activity [1] was “inactive”. The Ki [5] was over 100 µM and the Activity [2] was “inactive”.

For `NC(Cc1cc(Cl)c(Cl)c(-c2ccc([N+](=O)[O-])cc2)c1)C(=O)O` (racemic), the Activity (Rattus norvegicus) was “inactive”, the IC50 [4] was over 100 µM and the Activity [1] was “inactive”. The Ki [5] was over 100 µM and the Activity [2] was “inactive”.

In the case of `NC(Cc1cc(Cl)c(Cl)c(-c2ccc(O)cc2)c1)C(=O)O` (racemic), the Activity (Rattus norvegicus) is reported as “inactive”, the IC50 [4] is reported as 33 µM and the Activity [1] is reported as “inactive”. The Ki [5] was over 100 µM and the Activity [2] was “inactive”.

With `NC(Cc1cc(Cl)c(Cl)c(-c2cccc(C(=O)O)c2)c1)C(=O)O` (racemic) the Activity (Rattus norvegicus) was “inactive”, the IC50 [4] was over 100 µM and the Activity [1] was “inactive”. The Ki [5] was 2.8 µM and the Activity [2] was “inactive”.

For `NC(Cc1cccc(-c2ccc(C(=O)O)cc2)c1)C(=O)O` (racemic), the Activity (Rattus norvegicus) was “inactive”, the IC50 [4] was 41 µM and the Activity [1] was “inactive”. For the same molecule, the Ki [5] was over 100 µM and the Activity [2] was “inactive”.

In the case of `NC(Cc1cccc(-c2cccc(CC(=O)O)c2)c1)C(=O)O` (racemic), the Activity (Rattus norvegicus) is reported as “inactive”, the IC50 [4] is reported as over 100 µM and the Activity [1] is reported as “inactive”. The Ki [5] was at least 100 µM and the Activity [2] was “inactive”.

For `NC(Cc1cccc(Cc2ccc(C(=O)O)cc2)c1)C(=O)O` (racemic), the Activity (Rattus norvegicus) was “inactive”, the IC50 [4] was over 100 µM and the Activity [1] was “inactive”. The Ki [5] was at least 100 µM and the Activity [2] was “inactive”.

For `NC(Cc1cc(Cl)c(Cl)c(-c2cccc([N+](=O)[O-])c2)c1)C(=O)O` (racemic), the Activity (Rattus norvegicus) was “inactive”, the IC50 [4] was over 100 µM and the Activity [1] was “inactive”. The Ki [5] was over 100 µM and the Activity [2] was “inactive”.

With `NC(Cc1cccc(-c2cccc(C(=O)O)c2)c1)C(=O)O` (racemic) the Activity (Rattus norvegicus) was “inactive”, the IC50 [4] was over 100 µM and the Activity [1] was “inactive”. For the same molecule, the Ki [5] was 7.9 µM and the Activity [2] was “inactive”.

In the case of `NC(Cc1cccc(Cc2cccc(C(=O)O)c2)c1)C(=O)O` (racemic), the Activity (Rattus norvegicus) is reported as “inactive”, the IC50 [4] is reported as over 100 µM and the Activity [1] is reported as “inactive”. For the same molecule, the Ki [5] was 50 µM and the Activity [2] was “inactive”.

For `NC(Cc1cc(Cl)c(Cl)c(-c2cccc(O)c2)c1)C(=O)O` (racemic), the Activity (Rattus norvegicus) was “inactive”, the IC50 [4] was 4.6 µM and the Activity [1] was “inactive”. For the same molecule, the Ki [5] was over 100 µM and the Activity [2] was “inactive”.

For `NC(Cc1cc(Cl)c(Cl)c(-c2ccccc2C(=O)O)c1)C(=O)O` (racemic), the Activity (Rattus norvegicus) was “inactive”, the IC50 [4] was over 100 µM and the Activity [1] was “inactive”. The Ki [5] was over 100 µM and the Activity [2] was “inactive”.
